Measurements from publication PMC9701462 (Hepatology Communications, 2022).

Key:
Assay type in all cases: in vivo, human
[1] = test system: subjects with presumed F2/F3 NASH; assay: Collagen biomarkers; details: for Pro-C3, Mean: plasma
Method in brief: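 Adults with presumed F2/F3 NASH were randomized 2:1 to oral active or matching placebo, given as 75-mg soft-gelatin capsules once daily in the morning, fasted, for 28 days. Collagen turnover markers were sampled at baseline (Day 1, pre-dose), after 28 days of dosing, and at end of study after a 14-day observation period. Values are summarized as mean, SD, median and range.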

[2] = test system: subjects with presumed F2/F3 NASH; assay: Serum liver enzymes ALT and AST, Phase 2a exploratory efficacy; details: for ALT, Mean: serum
Method in brief: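 Serum ALT and AST are exploratory efficacy endpoints, taken as absolute and percent change from baseline. Sampling was at Day 1 before dosing, during 28 days of once-daily fasted oral dosing, and after a 14-day off-drug observation period. Analysis used repeated-measures ANOVA/ANCOVA with Bonferroni correction, or Friedman/Savage nonparametric ANOVA when data were non-normal or sparse.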

[3] = Whole-blood pharmacokinetics; details: subjects with F2/F3 NASH, derived from CL/F and Vc/F estimates
Method in brief: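 Whole-blood samples were taken on Day 1 and Day 28 of once-daily oral dosing and assayed for parent drug and primary metabolites. Population PK used nonlinear mixed-effects modeling with first-order conditional estimation with interaction. Model choice used −2LL, AIC/BIC, %RSE and residual/VPC diagnostics; predictions ran to 816 h. CIs came from jackknife bootstrap (500 runs). Half-life was derived from CL/F and Vc/F estimates.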

[4] = test system: subjects with presumed F2/F3 NASH; assay: Phase 2a safety and tolerability; details: 28 days
Method in brief: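 Single-blind (subjects only), 2:1 randomized, placebo-controlled, at 10 US sites. Dosing was oral, once daily in the morning, fasted, for 28 days, as 75-mg soft-gelatin capsules. AEs, SAEs, labs (chemistry, hematology, coagulation, urinalysis), ECG, vitals and physical exams were recorded at screening, at Day 1 pre-dose baseline, then weekly for 4 weeks. Results are given as counts and percentages of the safety set per group.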

[5] = 75 mg QD oral x 28 days, Day 1 (baseline, before dosing), N = 14
[6] = 75 mg QD oral x 28 days, Day 1 (baseline, before dosing), N = 15
[7] = 75 mg QD oral x 28 days, Day 14, N = 14
[8] = 75 mg QD oral x 28 days, Day 14, N = 15
[9] = 75 mg QD oral x 28 days, Day 28, N = 14
[10] = 75 mg QD oral x 28 days, Day 28, N = 15
[11] = 75 mg QD oral x 28 days, Day 42 (after 14-day observation period), N = 14
[12] = 75 mg QD oral x 28 days, Day 42 (after 14-day observation period), N = 15
[13] = 225 mg QD oral x 28 days, Day 1 (baseline, before dosing), N = 15
[14] = 225 mg QD oral x 28 days, Day 1 (baseline, before dosing), N = 16
[15] = 225 mg QD oral x 28 days, Day 14, N = 15
[16] = 225 mg QD oral x 28 days, Day 14, N = 16
[17] = 225 mg QD oral x 28 days, Day 28, N = 15
[18] = 225 mg QD oral x 28 days, Day 28, N = 16
[19] = 225 mg QD oral x 28 days, Day 42 (after 14-day observation period), N = 16

With Rencofilstat [RCF] the “C1M, Mean” value [1, 5] was 90185.71 pg/mL, the “C6M, Mean” value [1, 5] was 25142.86 pg/mL and the “PRO-C8, Mean” value [1, 6] was 4985.33 pg/mL. For the same substance, the “Pro-C3, Mean” value [1, 5] was 23792.86 pg/mL, the “C1M, Mean” value [1, 7] was 80125.00 pg/mL and the “C6M, Mean” value [1, 7] was 25825.00 pg/mL. For the same substance, the “PRO-C8, Mean” value [1, 8] was 4693.33 pg/mL, the “Pro-C3, Mean” value [1, 7] was 22916.67 pg/mL and the “C1M, Mean” value [1, 9] was 70490.91 pg/mL. The “C6M, Mean” value [1, 9] was 23354.55 pg/mL, the “PRO-C8, Mean” value [1, 10] was 4683.33 pg/mL and the “Pro-C3, Mean” value [1, 9] was 22933.33 pg/mL. For the same substance, the “C1M, Mean” value [1, 11] was 65309.09 pg/mL, the “C6M, Mean” value [1, 11] was 23783.33 pg/mL and the “PRO-C8, Mean” value [1, 12] was 4923.33 pg/mL. The “PRO-C8, Mean” value [1, 13] was 4693.33 pg/mL, the “C1M, Mean” value [1, 14] was 70262.50 pg/mL and the “C6M, Mean” value [1, 14] was 31406.25 pg/mL. For the same substance, the “Pro-C3, Mean” value [1, 13] was 24413.33 pg/mL, the “PRO-C8, Mean” value [1, 15] was 4138.13 pg/mL and the “C1M, Mean” value [1, 16] was 55843.75 pg/mL. The “C6M, Mean” value [1, 16] was 29168.75 pg/mL, the “Pro-C3, Mean” value [1, 15] was 22418.75 pg/mL and the “PRO-C8, Mean” value [1, 17] was 4416.88 pg/mL. The “C1M, Mean” value [1, 18] was 62100.00 pg/mL, the “C6M, Mean” value [1, 18] was 31362.5 pg/mL and the “Pro-C3, Mean” value [1, 17] was 24043.75 pg/mL. The “PRO-C8, Mean” value ([1]; 225 mg QD oral x 28 days, Day 42 (after 14-day observation period), N = 15) was 4712.94 pg/mL, the “C1M, Mean” value [1, 19] was 69850.00 pg/mL and the “C6M, Mean” value [1, 19] was 33168.75 pg/mL. The “AST, Mean” value [2, 6] was 49.47 IU/L, the “ALT, Mean” value [2, 6] was 60.53 IU/L and the “AST, Mean” value [2, 8] was 39.42 IU/L. For the same substance, the “ALT, Mean” value [2, 8] was 47.00 IU/L, the “AST, Mean” value [2, 10] was 35.08 IU/L and the “ALT, Mean” value [2, 10] was 42.50 IU/L. The “AST, Mean” value [2, 12] was 41.45 IU/L, the “ALT, Mean” value [2, 12] was 50.00 IU/L and the “AST, Mean” value [2, 14] was 31.94 IU/L. The “ALT, Mean” value [2, 14] was 36.06 IU/L, the “AST, Mean” value [2, 16] was 32.82 IU/L and the “ALT, Mean” value [2, 16] was 31.59 IU/L. For the same substance, the “AST, Mean” value [2, 18] was 32.38 IU/L, the “ALT, Mean” value [2, 18] was 30.56 IU/L and the “AST, Mean” value [2, 19] was 31.38 IU/L. For the same substance, the “effective half-life of elimination (T1/2)” value [3] was 33.7 ± 11.1 h, the “Subjects with any TEAE” value ([4]; 75 mg QD oral, N = 15) was 5 (33.3%) n (%) and the “TEAE: Back pain” value ([4]; 75 mg QD oral, N = 15) was 0 (0%) n (%). For the same substance, the “TEAE: Constipation” value ([4]; 75 mg QD oral, N = 15) was 1 (6.7%) n (%), the “TEAE: Diarrhea” value ([4]; 75 mg QD oral, N = 15) was 0 (0%) n (%) and the “TEAE: Dizziness” value ([4]; 75 mg QD oral, N = 15) was 0 (0%) n (%). For the same substance, the “TEAE: Gastrointestinal disorders” value ([4]; 75 mg QD oral, N = 15) was 1 (6.7%) n (%), the “TEAE: Headache” value ([4]; 75 mg QD oral, N = 15) was 0 (0%) n (%) and the “TEAE: Musculoskeletal disorders” value ([4]; 75 mg QD oral, N = 15) was 2 (13.3%) n (%). For the same substance, the “TEAE: Nervous system disorders” value ([4]; 75 mg QD oral, N = 15) was 1 (6.7%) n (%), the “deaths or treatment-emergent SAEs (TESAEs)” value ([4]; 75 mg and 225 mg QD oral) was “No deaths or TESAEs” and the safety signals ([4]; 75 mg and 225 mg QD oral) was “No safety signals were identified”. The “Subjects with any TEAE” value ([4]; 225 mg QD oral, N = 17) was 10 (58.8%) n (%), the “TEAE: Back pain” value ([4]; 225 mg QD oral, N = 17) was 1 (5.9%) n (%) and the “TEAE: Constipation” value ([4]; 225 mg QD oral, N = 17) was 2 (11.8%) n (%). For the same substance, the “TEAE: Diarrhea” value ([4]; 225 mg QD oral, N = 17) was 2 (11.8%) n (%), the “TEAE: Dizziness” value ([4]; 225 mg QD oral, N = 17) was 1 (5.9%) n (%) and the “TEAE: Gastrointestinal disorders” value ([4]; 225 mg QD oral, N = 17) was 5 (29.4%) n (%). The “TEAE: Headache” value ([4]; 225 mg QD oral, N = 17) was 1 (5.9%) n (%), the “TEAE: Musculoskeletal disorders” value ([4]; 225 mg QD oral, N = 17) was 2 (11.8%) n (%) and the “TEAE: Nervous system disorders” value ([4]; 225 mg QD oral, N = 17) was 2 (11.8%) n (%).
